b-catenin transl: alters nuclear translocation of beta-catenin in HeLa cells; immunofluorescence imaging; nuclear translocation activity, % at 5 µM; 190,000 compounds, 0.3% hits;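 active means nuclear translocation activity above 50% at 5 µM, with a well cell count of 50 or more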;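 further: per-cell ratio of nuclear to cytoplasmic median beta-catenin stain intensity; plate controls were DMSO negative control for no effect and GSK-3 inhibitor IX positive control for full effect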
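Assay system: human HeLa cells, native beta-catenin; doses: 5 µM primary, 0.02–20 µM confirmation; incubation: compound treatment 24 h, 37°C, 5% CO2; technique: fluorescence imaging of beta-catenin antibody stain plus DAPI; measure: % activation, nuclear-to-cytoplasmic median beta-catenin signal ratio per cell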
L major viab: inhibitors of Leishmania major promastigote growth; inhibition, % at 10 µM; Leishmania major promastigotes, resazurin fluorescence viability; 200,000 compounds, 9% hits; in the data active means inhibition above about 50%;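 further: promastigotes grown with compound for 44 hours at 28 °C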
HSV replic up: HSV replication enhancement; HSV replication augmentation in cells, fold increase; maximum fold increase; 220,000 compounds, 0.005% hits; in the data active means maximum fold increase above about 1.5; tested in PC3 cells
MT stabilizer: microtubule stabilization, imaging screen; HeLa tubulin immunostaining HCS, 24 h; share of cells brighter than vehicle mean+2SD; % tubulin-high responders, % at 10 µM; 200,000 compounds, 0.83% hits; AID 2205;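 active means plate Z-score above 3 for both tubulin-high and condensed-nucleus cell shares, with cell loss under 80%, at 10 µM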;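 further: anti alpha tubulin signal scored within the nucleus-defined area of each cell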
Dynein transport: dynein cargo transport inhibition. 3617.4 mouse cells, GR-EGFP nuclear translocation imaging; test concentration mostly 20 µM; stimulated with dexamethasone, 1 µM; active compounds read low. z-score, hits read low. 220,000 compounds, 0.47% hits. AID 1381;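 active means plate z-score of nuclear minus cytoplasmic receptor signal below a set negative limit, without overly bright fluorescence or cell loss, cut at about -3.5 in these data, passing the limit was not always enough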;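 further: z-score of nuclear minus cytoplasmic ring GR-EGFP intensity difference per well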
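Buffer or medium: Induction medium lacking tetracycline, stripped serum | Also added: Dexamethasone agonist, 1.0 µM final, for 30 min | Timing: 48 h induction, 1 h compound, 30 min dex at 37 °C | Detection: Formaldehyde fixation, Hoechst nuclear stain, 10x automated fluorescence imaging | Measure: Nuclear versus cytoplasmic GR-EGFP signal, averaged per well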
Numbers without * were called inactive; i = inactive; x = no result shown. Most compounds without a hit are left out; they make up all but 8.9% or so of the library.

SMILES | b-catenin transl | L major viab | HSV replic up | MT stabilizer | Dynein transport
O=C(NCc1ccccc1)c1ccc(F)c(F)c1 | -3.5 | -4.5 | i | 4.0 | -0.886
O=C(O)CCC(=O)Nc1ccc(Br)c(Cl)c1 | -1.0 | -8.4 | i | 3.0 | 2.67
COCCCNC(=O)c1cc2c(=O)n(C)c3ccccc3c2n1C | x | 0.5 | i | 13.3* | -0.408
O=C(Cc1ccccc1)NC(NCCc1ccccc1)C(Cl)(Cl)Cl (centres undefined) | x | 97.9* | i | 3.0 | -0.144
Cc1ccc(-c2csc(C(C#N)=C3CCCC3)n2)cc1 | -1.2 | -0.5 | i | 2.6 | 0.467
CCCCCNCc1cccc(Br)c1 | -0.4 | 74.5* | i | 3.0 | -0.577
Cc1ccccc1C([O-])=Nc1ccc[n+](-c2nc3ccccc3nc2NS(=O)(=O)c2ccccc2)c1 | -1.5 | x | i | x | 0.164
COc1ccc(-c2csc(N)n2)cc1 | -7.0 | 7.3 | i | 2.7 | -0.0108
Oc1nc(Nc2cccc(Cl)c2)sc1/C=C1\C=Nc2ccccc21 | 1.0 | -2.8 | i | 18.3* | 0.156
Cc1nc(C(=O)N2CCc3c([nH]c4ccccc34)C2c2cc(F)ccc2F)cs1 (centres undefined) | 2.1 | 54.1* | i | 3.9 | 0.225
COc1cc(/C=C2\CCc3ccccc3C2=O)cc(OC)c1OC | 0.5 | 76.9* | i | 3.2 | -0.319
CN(CCO)c1cc(NCCCN2CCC(Cc3ccccc3)CC2)c2nonc2c1[N+](=O)[O-] | -1.2 | 28.4 | i | 3.2 | -1.32
O=C(Nc1ccc(CN2CCOCC2)cc1)c1ccccc1F | -0.7 | 5.0 | i | 1.7 | 0.486
COc1ccc(/C=N/NC(=O)C(Cc2c[nH]c3ccccc23)NC(=O)OCC(C)C)cc1[N+](=O)[O-] (centres undefined) | x | 99.4* | x | 1.5 | 0.864
CCN(CC)c1ccc(NC(=O)c2ccco2)cc1 | -0.1 | -2.4 | i | 3.3 | -0.764
CCN(C(=O)CSc1nc2ccccc2c(=O)n1-c1cccc(C)c1)C1CCS(=O)(=O)C1 (centres undefined) | -0.2 | 6.0 | i | 4.2 | -0.52
COc1ccc(/C=N/NC(=O)c2ccc(Cl)cc2Cl)cc1COC(C)=O | 1.9 | -7.6 | x | 21.1* | 0.904
C=CCc1ccc(OCCCCN2CCC(C)CC2)c(OC)c1 | -0.8 | 89.4* | i | 5.7 | -0.264
Cc1cc(Nc2cnc3ccccc3n2)n(-c2ccccc2)n1 | 1.0 | 67.1* | i | 3.0 | 0.000355
c1ccc2cc(-c3csnn3)ccc2c1 | -3.1 | -2.3 | i | 2.0 | -0.433
CCc1nnc(NC(=O)c2ccc(S(=O)(=O)N(C)c3ccccc3)cc2)o1 | -0.8 | 82.8* | i | 3.3 | 1.05
COC(C/C=C\C(=O)COCc1ccccc1)OC | x | x | i | x | x
CCOC(=O)C1(Cc2cccc(OC)c2)CCN(Cc2ccccc2)CC1 | -0.6 | 27.1 | i | 3.3 | 0.0937
COc1ccc(-c2cc(C(F)(F)F)n3nc(C(=O)N4CCCCC4)cc3n2)cc1OC | -3.4 | 0.3 | i | 2.9 | -0.348
CC(OC(=O)c1ccc2c(=O)n3c(nc2c1)CCCCC3)C(=O)Nc1ccc(Cl)cn1 (centres undefined) | 1.1 | -4.2 | i | 5.4 | -0.661
SMILES | b-catenin transl | L major viab | HSV replic up | MT stabilizer | Dynein transport
CC1(C)CC(NCc2ccncc2)CC(C)(C)N1 | 0.3 | -3.6 | i | 3.5 | -0.71
O=C(C[n+]1cnn(CC(=O)c2ccc(Cl)cc2Cl)c1)c1ccc([N+](=O)[O-])cc1 | 0.3 | 83.5* | i | 2.8 | -0.548
O=C(CSc1nnc(-c2ccncc2)n1Cc1ccco1)OC1CCCCC1 | -2.5 | 81.3* | i | 5.3 | 1.89
COc1ccc(CNC(=O)COc2ccc(S(=O)(=O)NC(C)C)cc2)cc1 | 0.3 | 64.6* | i | 2.5 | 0.387
CCCOc1ccc(-c2cn3ccccc3n2)cc1 | 4.6 | 12.3 | i | 1.5 | -1.25
COc1ccc2[nH]c(=O)c(CN(Cc3cccs3)C(=S)NCC3CCCO3)cc2c1 (centres undefined) | -0.4 | x | i | x | 0.187
OCCNc1nc(Nc2ccccc2)nc2ccccc12 | 0.8 | 99.7* | i | 2.7 | 0.345
CCOC(=O)c1ccc(NC(=O)CC2S/C(=N/N=C/c3c[nH]c4ccccc34)NC2=O)cc1 (centres undefined) | -0.1 | 62.4* | i | 0.8 | 0.776
Cc1ccc2c(c1)c1c(n2CC(O)Cn2c(C)nc3ccccc32)C(=O)CCC1 (centres undefined) | 2.3 | 21.4 | i | 3.1 | -1.53

From PubChem
